This is a sample that favours compounds with a hit; in the whole collection about 1.3% have one here.
CendR NRP1 mod: alters CendR peptide binding to human NRP-1; O14786; FAM-RPARPAR peptide binding to NRP-1, fluorescence polarization; inhibition, % at 25 µM; 360,000 tested, 0.85% active; AID 602438;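 active = inhibition or corrected inhibition above about 18%, plus a signal ratio from 0.5 to 1.5, limit read from the data, passing the limit was not always enough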
aDG glyco act: increases alpha dystroglycan glycosylation; activation, % at 10 µM; Pro5-aDG cells, alpha-DG glycosylation AlphaScreen (IIH6); 0% Pro5, 100% B10-LARGE cell signal; 360,000 tested, 0.22% active;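 active = activation of at least 8% versus controls, or a plate z-score of at least 8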;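 note: Pro5 are CHO cells carrying HIG-tagged alpha-DG that lacks glycosylation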
DDE Tn6 FP inh: disrupts Tn6 cyclic peptide binding to fibrin D-Dimer-E complex | inhibition, % at 8.3 µM | 370,000 tested, 0.21% active | AID 720509 | P02675 | Fibrin DD(E) TRITC-Tn6 fluorescence polarization displacement;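 active = inhibition above a per-campaign cutoff: mean of compounds within control limits plus 3 SD, cut at about 15% in these data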
Target sequence (P02675 whole entry, looked up): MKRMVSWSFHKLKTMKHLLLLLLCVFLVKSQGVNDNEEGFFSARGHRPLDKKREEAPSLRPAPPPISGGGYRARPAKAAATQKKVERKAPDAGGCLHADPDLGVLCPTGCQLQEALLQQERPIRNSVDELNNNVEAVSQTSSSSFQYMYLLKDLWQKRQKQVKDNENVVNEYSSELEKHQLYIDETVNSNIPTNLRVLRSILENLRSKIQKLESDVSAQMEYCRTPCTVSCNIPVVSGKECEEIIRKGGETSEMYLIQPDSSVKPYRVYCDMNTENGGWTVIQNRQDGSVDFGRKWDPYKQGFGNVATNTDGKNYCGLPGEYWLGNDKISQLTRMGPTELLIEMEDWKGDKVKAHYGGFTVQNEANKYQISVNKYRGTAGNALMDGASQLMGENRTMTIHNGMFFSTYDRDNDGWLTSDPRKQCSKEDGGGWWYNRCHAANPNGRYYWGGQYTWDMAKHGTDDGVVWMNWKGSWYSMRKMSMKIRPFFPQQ
DDE Tn7 FP inh: DD(E)-Tn7 binding inhibition, primary FP screen; P02675; FP displacement of FITC-Tn7 peptide from fibrin DD(E); 0% = median of compound wells per plate; inhibition, % at 8.3 µM; 370,000 tested, 0.13% active; AID 720508;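 active = inhibition above the mean of compounds falling within the control limits plus 3 SD of them, cut at about 14% in these data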
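assay system = human clot-derived fibrin DD(E) complex | quantity = Fibrin-DD(E) at 2 µM final | timing = 10 min preincubation, 3 h with tracer, room temperature | signal = fluorescence polarization | measure = percent inhibition | benchmarks = high control wells with 10 µM unlabelled Aha-Tn7 peptide (full inhibition) | replicates = singlicate testing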
A number is an active result; – = inactive; · = no result shown.

SMILES	CendR NRP1 mod	aDG glyco act	DDE Tn6 FP inh	DDE Tn7 FP inh
CC(C)Cc1nnc(NC(=O)CCC(=O)N2CCCCC2)s1	18.2	–	–	–
Cc1ccccc1-c1cnc(C(O)c2ccc(F)c(F)c2)[nH]1 (configuration not stated)	23	–	–	–
CN1/C(=C\C(=O)COC(=O)c2ccco2)C(C)(C)c2ccccc21	–	–	–	–
O=C1C=C(Nc2ccccc2O)c2ccccc2C1=O	–	12	–	–
CCOC(=O)C1CCCN(C(=O)c2ccc(-c3ccccc3)cc2)CC1 (configuration not stated)	–	–	–	–
COCCNC(=O)CN1CCCCCC1	26	–	–	–
CNc1nc(-c2ccc3c(c2)CCN3C(=O)c2ccccc2F)cs1	24	–	–	–
O=C1c2ccccc2C(=O)c2c1ccc(C(=O)N1CCCCC1)c2NCCO	–	–	–	–
CC(C)(C)N(NC(=O)Nc1ccccc1)C(=O)c1ccccc1Cl	25.4	–	–	–
COc1ccc(Oc2c(C=O)c3ccccc3n2C)cc1	26.0	–	–	–
CCCC[C@@H]1Cc2[nH][nH]c(=O)c2[C@H](c2ccc(C(C)C)cc2)O1	–	–	–	–
CC1CN(C(=S)Nc2ccc(F)cc2F)CC(C)O1 (configuration not stated)	26	–	–	–
CCCCNC(=O)c1c(CSc2ccc(Cl)cc2)noc1C(=O)NCCC	30.7	–	–	–
CC1CCCCN1C(=O)Cn1c(=O)oc2ccccc21 (configuration not stated)	–	–	–	–
CN1CCN(c2ccc(-c3cccc(NC(=O)COc4ccc(Cl)cc4Cl)c3)nn2)CC1	–	5.2	–	–
O=C(Nc1ccccc1F)c1csc([C@@H]2C[C@H](O)[C@@H](CO)O2)n1	–	–	–	–
C[C@H](NC(=O)N1CCn2c1nc1ccccc12)C(=O)NC1CC1	–	–	–	–
N#C/C(=C\c1ccc(OC(=O)c2ccc(Cl)s2)cc1)c1nc2ccccc2[nH]1	39	–	–	–
Oc1ccc(N=Cc2ccc(-c3cccs3)s2)cc1	–	–	18.5	–
O=C(OCn1nnc2ccccc2c1=O)c1ccc(Br)o1	35.0	–	–	–
CC(C)(C)c1ccc(/C=N/NC(=S)NCc2ccccc2)cc1	–	–	–	–
CCCCN(CCCC)c1ncnc2nc[nH]c12	22	–	–	–
CCn1c(=O)n(CC(=O)N2CCC(C)CC2)c(=O)c2ccccc21	·	·	–	–
COc1ccc(CNC(=O)c2ccccc2[N+](=O)[O-])cc1	26	–	·	·
O=C(NCCO)c1ccc2c(c1)S(=O)(=O)c1ccccc1C2=O	22	–	–	–
SMILES	CendR NRP1 mod	aDG glyco act	DDE Tn6 FP inh	DDE Tn7 FP inh
O=C(Nc1cccnc1)c1ccc([N+](=O)[O-])s1	–	9.7	–	–
[O-][n+]1c2ccccc2[n+]([O-])c2cc(O)ccc21	–	–	16.4	–
Cc1ccc(CC(=O)Nc2ccc(F)c([N+](=O)[O-])c2)cc1C	–	–	–	–
Cc1ccccc1NC(=S)NCc1cccn1C	–	–	–	–
CCCOc1ccc(N2C(=O)CC(N3CCN(CCN=CC4C(=O)CC(C)(C)CC4=O)CC3)C2=O)cc1 (configuration not stated)	25	–	–	–
COc1cccc(NC(=O)COc2ccccc2C(N)=O)c1	32.1	–	–	–
S=c1[nH]nc(-c2n[nH]c3c2CCC3)n1N=Cc1ccc(Br)s1	·	·	–	–
Cc1ccc(S(=O)(=O)N2C[C@H]3n4c(=O)ccc(=O)n4C[C@H](OC(=O)NCC4CCCCC4)[C@@]3(O)C2)cc1	–	–	–	–
O=C(CN(C(=O)CCC(=O)Nc1ccccn1)c1ccc2c(c1)OCO2)NCc1ccco1	22	–	–	–
O=C(CSc1nnc(CNC(=O)c2ccco2)o1)Nc1cccc(F)c1	19	–	–	–
CCC[C@H]1[C@@H](NC(=O)C2CCOC2)CC[C@@]23CCCN2C(=O)CCC[C@@H]13 (some centres not stated)	·	·	–	–
COc1ccc(C(=O)C2CCCN(S(=O)(=O)c3ccc(C(C)=O)cc3)C2)c(C)c1 (configuration not stated)	–	–	–	–
N/C(=N\OC(=O)c1ccc(Cl)cc1Cl)c1ccccc1	–	–	–	–
COc1ccccc1N1CCN(C2CCCN(C(=O)Cn3cccn3)C2)CC1 (configuration not stated)	24	–	–	–
Cc1cc(Cl)ccc1C(O)c1ncc(-c2ccc(C(F)(F)F)cc2)[nH]1 (configuration not stated)	–	–	–	–
O=C(OC1CCOC1=O)C1CCN(S(=O)(=O)c2c(Cl)cccc2Cl)CC1 (configuration not stated)	20	–	–	–
O=C(Nc1cccc2ccccc12)c1ccc([N+](=O)[O-])o1	–	–	–	–
CC1CN(C(=O)Nc2ccc(F)cc2F)CC(C)O1 (configuration not stated)	–	–	–	–
CCC1=C(OC(=O)N(CC)CC)N2C(=O)OC(=NCC3CC3)[C@]2(Cc2ccccc2)[C@H]2C1=CC[C@H]1C(=O)N(C)C(=O)[C@H]12	26	–	–	–
CCCCNC(=O)c1onc(CSc2ccc(Cl)cc2)c1C(=O)NCCCC	–	–	–	–
Cc1ccc(N(CC(=O)NCc2ccco2)C(=O)CCC(=O)Nc2ccccn2)cc1C	–	–	–	–
CC1OC2CC(=O)OC2C2=C1C(=O)c1c(O)cccc1C2=O (configuration not stated)	38.0	–	–	–
COc1ccc([C@@H](NC(=O)OC(C)(C)C)C(=O)OC(C)(C)C)cc1	–	–	–	–
COc1cc(C2Nc3cccc4cccc(c34)N2)cc(OC)c1OC(C)=O	25.3	–	–	–
COC(=O)/C=C1\C(=O)N(c2nc3ccccc3s2)C(=S)N1c1ccc(F)cc1	27.2	–	–	–
SMILES	CendR NRP1 mod	aDG glyco act	DDE Tn6 FP inh	DDE Tn7 FP inh
OC(CNC1CCCCC1)CON=C1CCSc2c(Cl)cccc21 (configuration not stated)	–	–	–	–
O=C1CC(c2ccc(O)cc2)Oc2cc(O)ccc21 (configuration not stated)	–	–	–	–
CC1Cc2ccccc2N1C(=O)CSc1nnc2c(n1)[nH]c1ccc(F)cc12 (configuration not stated)	22.3	–	–	–
O=C1C=C(Nc2ccc(F)cc2)c2ccccc2C1=O	–	8.9	–	–
CCN(CC(=O)Nc1ccc(OC)cc1)CC(=O)Nc1cccc(S(=O)(=O)N2CCOCC2)c1	33.8	–	–	–
COc1ccc(NC(=O)CCN2CCCCC2)cc1	–	–	–	–
